What was measured:
[1] = target: Aurora kinase B (Homo sapiens, UniProt Q96GD4); experiment: Inhibition of N-terminal 6xHis tagged Aurora B kinase expressed using baculovirus expression system using [gamma-33P]ATP
[2] = target: Fibroblast growth factor receptor 1 (Homo sapiens, UniProt P11362); experiment: Inhibition of FGFR1 using ATP preincubated with compound for 5 mins measured after 10 mins
[3] = target: Fibroblast growth factor receptor 3 (Homo sapiens, UniProt P22607); experiment: Inhibition of FGFR3 using ATP preincubated with compound for 5 mins measured after 10 mins
Fibroblast growth factor receptor 3, sequence (P22607 whole entry): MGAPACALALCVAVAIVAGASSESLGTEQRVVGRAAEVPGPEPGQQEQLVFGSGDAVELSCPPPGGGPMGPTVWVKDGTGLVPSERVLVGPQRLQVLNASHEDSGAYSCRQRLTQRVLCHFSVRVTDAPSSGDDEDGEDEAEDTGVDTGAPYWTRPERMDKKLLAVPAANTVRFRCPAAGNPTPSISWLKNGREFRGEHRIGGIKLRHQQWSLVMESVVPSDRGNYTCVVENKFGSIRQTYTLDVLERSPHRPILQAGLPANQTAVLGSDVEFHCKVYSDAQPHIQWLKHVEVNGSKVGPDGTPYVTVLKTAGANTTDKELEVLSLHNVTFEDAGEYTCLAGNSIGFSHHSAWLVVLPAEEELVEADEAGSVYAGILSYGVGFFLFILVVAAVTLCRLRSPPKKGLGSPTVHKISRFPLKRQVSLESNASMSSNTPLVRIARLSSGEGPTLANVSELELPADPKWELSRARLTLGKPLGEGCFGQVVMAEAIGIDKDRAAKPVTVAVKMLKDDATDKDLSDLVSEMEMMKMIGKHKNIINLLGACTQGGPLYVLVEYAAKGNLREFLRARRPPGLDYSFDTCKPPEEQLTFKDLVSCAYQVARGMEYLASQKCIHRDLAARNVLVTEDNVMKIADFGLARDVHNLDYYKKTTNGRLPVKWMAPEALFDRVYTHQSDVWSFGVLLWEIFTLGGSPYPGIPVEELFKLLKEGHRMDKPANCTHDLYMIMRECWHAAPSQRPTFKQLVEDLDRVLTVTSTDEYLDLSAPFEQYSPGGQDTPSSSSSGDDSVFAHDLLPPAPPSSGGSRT

[4] = target: Vascular endothelial growth factor receptor 2 (Homo sapiens, UniProt P35968); experiment: Inhibition of N-terminus FLAG-tagged VEGFR2 expressed using baculovirus infection system after 10 mins
[5] = target: Vascular endothelial growth factor receptor 1 (Homo sapiens, UniProt P17948); experiment: Inhibition of VEGFR1 using ATP preincubated with compound for 5 mins measured after 5 mins
[6] = target: Platelet-derived growth factor receptor alpha (Homo sapiens, UniProt P16234); experiment: Inhibition of PDGFRalpha using ATP measured after 30 mins
[7] = target: Platelet-derived growth factor receptor beta (Homo sapiens, UniProt P09619); experiment: Inhibition of PDGFRbeta using ATP measured after 60 mins
[8] = target: Mast/stem cell growth factor receptor Kit (Homo sapiens, UniProt P10721); experiment: Inhibition of c-kit using ATP measured after 20 mins
[9] = target: Cytoplasmic tyrosine-protein kinase BMX (Homo sapiens, UniProt P51813); experiment: Inhibition of BMX using ATP measured after 10 mins
[10] = target: Tyrosine-protein kinase ZAP-70 (Homo sapiens, UniProt P43403); experiment: Inhibition of ZAP70 using ATP measured after 10 mins
[11] = target: Insulin-like growth factor 1 receptor (Homo sapiens, UniProt P08069); experiment: Inhibition of IGFR1 using ATP measured after 20 mins
[12] = target: Mitogen-activated protein kinase 14 (Homo sapiens, UniProt Q16539); experiment: Inhibition of N-terminus FLAG-tagged p38alpha expressed in baculovirus expression system using [gamma-33P]-ATP measured after 60 mins by scintillation counting
[13] = target: Mitogen-activated protein kinase 3 (Homo sapiens, UniProt P27361); experiment: Inhibition of N-terminus FLAG-tagged Erk1 expressed in baculovirus expression system using [gamma-33P]-ATP measured after 60 mins by scintillation counting
[14] = target: Serine/threonine-protein kinase B-raf (Homo sapiens, UniProt P15056); experiment: Inhibition of N-terminus FLAG-tagged B-raf expressed in baculovirus expression system using [gamma-33P]-ATP measured after 60 mins by scintillation counting
[15] = target: Mitogen-activated protein kinase kinase kinase 5 (Homo sapiens, UniProt Q99683); experiment: Inhibition of N-terminus FLAG-tagged ASK1 expressed in baculovirus expression system using [gamma-33P]-ATP measured after 60 mins by scintillation counting
[16] = target: Protein kinase C theta type (Homo sapiens, UniProt Q04759); experiment: Inhibition of N-terminus FLAG-tagged PKCtheta expressed in baculovirus expression system using [gamma-33P]-ATP measured after 60 mins by scintillation counting
[17] = target: Serine/threonine-protein kinase PLK1 (Homo sapiens, UniProt P53350); experiment: Inhibition of N-terminus FLAG-tagged PLK1 expressed in baculovirus expression system using [gamma-33P]-ATP measured after 60 mins by scintillation counting
[18] = target: Mitogen-activated protein kinase 8 (Homo sapiens, UniProt P45983); experiment: Inhibition of N-terminus FLAG-tagged JNK1 expressed in baculovirus expression system using [gamma-33P]-ATP measured after 60 mins by scintillation counting
Mitogen-activated protein kinase 8, sequence (P45983 whole entry): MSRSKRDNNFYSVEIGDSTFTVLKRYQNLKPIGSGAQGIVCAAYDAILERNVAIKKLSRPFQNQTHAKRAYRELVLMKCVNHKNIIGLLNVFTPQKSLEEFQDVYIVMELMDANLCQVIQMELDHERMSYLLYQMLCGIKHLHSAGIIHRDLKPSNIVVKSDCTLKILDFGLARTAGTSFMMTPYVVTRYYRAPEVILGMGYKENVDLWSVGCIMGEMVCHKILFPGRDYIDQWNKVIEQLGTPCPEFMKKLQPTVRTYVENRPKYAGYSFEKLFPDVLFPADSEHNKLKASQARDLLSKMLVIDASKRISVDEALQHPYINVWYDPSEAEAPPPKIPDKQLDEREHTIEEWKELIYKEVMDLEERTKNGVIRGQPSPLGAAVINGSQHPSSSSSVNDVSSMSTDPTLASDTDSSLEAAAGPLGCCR

[19] = target: Dual specificity mitogen-activated protein kinase kinase 5 (Homo sapiens, UniProt Q13163); experiment: Inhibition of N-terminus FLAG-tagged MEK5 expressed in baculovirus expression system using [gamma-33P]-ATP measured after 30 mins by scintillation counting
[20] = target: Glycogen synthase kinase-3 beta (Homo sapiens, UniProt P49841); experiment: Inhibition of N-terminus FLAG-tagged GSK3beta expressed in baculovirus expression system using [gamma-33P]-ATP measured after 30 mins by scintillation counting
[21] = target: Dual specificity protein kinase TTK (Homo sapiens, UniProt P33981); experiment: Inhibition of N-terminus FLAG-tagged TTK expressed in baculovirus expression system using [gamma-33P]-ATP measured after 60 mins by scintillation counting
[22] = target: Inhibitor of nuclear factor kappa-B kinase subunit beta (Homo sapiens, UniProt O14920); experiment: Inhibition of C-terminus FLAG-tagged IKKbeta expressed in baculovirus expression system using [gamma-33P]-ATP measured after 30 mins by scintillation counting
[23] = target: Mitogen-activated protein kinase kinase kinase 1 (Homo sapiens, UniProt Q13233); experiment: Inhibition of C-terminus FLAG-tagged MEKK1 expressed in baculovirus expression system using [gamma-33P]-ATP measured after 60 mins by scintillation counting
[24] = target: Focal adhesion kinase 1 (Homo sapiens, UniProt Q05397); experiment: Inhibition of FAK using ATP measured after 60 mins
[25] = Antitumor activity against human 4-1ST cells overexpressing HER2 gene xenografted in nude mouse assessed as tumor growth regression at 50 mg/kg, po BID for 14 days relative to control; format: functional
In short: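 Oral dosing at 50 mg/kg in mice bearing 4-1ST (HER2-overexpressing) tumor xenografts. Efficacy was expressed as tumor/control ratio (T/C). Significance versus control at day 14 was tested by one-tailed Shirley–Williams test.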

[26] = tested on: CAL-27; experiment: Antitumor activity against human CAL27 cells overexpressing EGFR gene xenografted in nude mouse assessed as tumor growth regression at 100 mg/kg, po BID for 14 days relative to control; format: functional
In short: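 CAL27 human head and neck cancer (EGFR-overexpressing) xenografts in mice were dosed orally at 100 mg/kg. Efficacy was expressed as tumor/control ratio (T/C) against vehicle control.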

[27] = target: Receptor tyrosine-protein kinase erbB-2 (Homo sapiens, UniProt P04626); experiment: Inhibition of N-terminus peptide-tagged human recombinant HER2 expressed using baculovirus infection system using [gamma-33P]-ATP preincubated with compound for 5 mins measured after 10 mins by scintillation counting
Receptor tyrosine-protein kinase erbB-2, sequence (P04626 whole entry): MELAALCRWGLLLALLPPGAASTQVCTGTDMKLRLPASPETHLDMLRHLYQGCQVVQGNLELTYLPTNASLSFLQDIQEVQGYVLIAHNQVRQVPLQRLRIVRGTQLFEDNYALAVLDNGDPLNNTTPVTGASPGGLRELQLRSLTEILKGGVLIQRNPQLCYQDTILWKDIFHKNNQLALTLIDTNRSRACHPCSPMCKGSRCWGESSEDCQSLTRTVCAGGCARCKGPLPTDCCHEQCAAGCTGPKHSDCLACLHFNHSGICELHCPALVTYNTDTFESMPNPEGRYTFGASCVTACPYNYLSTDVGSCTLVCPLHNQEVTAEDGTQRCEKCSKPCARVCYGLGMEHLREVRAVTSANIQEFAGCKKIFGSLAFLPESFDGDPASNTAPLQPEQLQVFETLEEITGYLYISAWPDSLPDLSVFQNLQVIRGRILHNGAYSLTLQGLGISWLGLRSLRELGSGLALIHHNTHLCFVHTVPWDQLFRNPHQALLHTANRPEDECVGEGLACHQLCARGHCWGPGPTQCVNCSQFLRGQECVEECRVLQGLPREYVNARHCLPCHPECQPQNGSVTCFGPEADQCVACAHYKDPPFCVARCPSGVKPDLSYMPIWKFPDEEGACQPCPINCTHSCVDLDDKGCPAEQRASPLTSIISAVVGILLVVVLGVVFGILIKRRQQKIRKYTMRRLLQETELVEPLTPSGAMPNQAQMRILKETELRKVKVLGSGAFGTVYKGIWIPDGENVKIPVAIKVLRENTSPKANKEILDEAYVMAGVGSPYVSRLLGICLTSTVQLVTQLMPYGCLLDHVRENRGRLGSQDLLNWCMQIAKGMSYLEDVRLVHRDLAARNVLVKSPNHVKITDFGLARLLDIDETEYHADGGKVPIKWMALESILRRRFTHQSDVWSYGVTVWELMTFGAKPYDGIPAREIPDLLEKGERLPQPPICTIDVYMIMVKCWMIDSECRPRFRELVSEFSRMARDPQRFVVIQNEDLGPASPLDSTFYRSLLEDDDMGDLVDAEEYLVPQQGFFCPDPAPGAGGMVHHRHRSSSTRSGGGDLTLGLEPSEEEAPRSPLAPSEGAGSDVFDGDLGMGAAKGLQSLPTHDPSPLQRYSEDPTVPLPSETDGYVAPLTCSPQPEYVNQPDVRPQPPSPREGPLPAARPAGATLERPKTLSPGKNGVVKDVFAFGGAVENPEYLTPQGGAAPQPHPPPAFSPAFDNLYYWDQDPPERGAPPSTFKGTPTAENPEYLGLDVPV

[28] = tested on: BT-474; experiment: Growth inhibition of human BT474 cells overexpressing HER2 gene after 5 days; format: functional; settings: BT-474, 120 h
[29] = Metabolic stability in mouse liver microsomes at 1 umol/L after 20 mins by HPLC analysis; format: ADME, Microsome; settings: read-out: Stability
[30] = Metabolic stability in human liver microsomes at 1 umol/L after 20 mins by HPLC analysis; format: ADME, Microsome; settings: read-out: Stability
[31] = target: CYP3A4 (Homo sapiens, UniProt P08684); experiment: Inhibition of CYP3A4 at 10 uM after 15 mins; format: ADME
CYP3A4, sequence (P08684 whole entry): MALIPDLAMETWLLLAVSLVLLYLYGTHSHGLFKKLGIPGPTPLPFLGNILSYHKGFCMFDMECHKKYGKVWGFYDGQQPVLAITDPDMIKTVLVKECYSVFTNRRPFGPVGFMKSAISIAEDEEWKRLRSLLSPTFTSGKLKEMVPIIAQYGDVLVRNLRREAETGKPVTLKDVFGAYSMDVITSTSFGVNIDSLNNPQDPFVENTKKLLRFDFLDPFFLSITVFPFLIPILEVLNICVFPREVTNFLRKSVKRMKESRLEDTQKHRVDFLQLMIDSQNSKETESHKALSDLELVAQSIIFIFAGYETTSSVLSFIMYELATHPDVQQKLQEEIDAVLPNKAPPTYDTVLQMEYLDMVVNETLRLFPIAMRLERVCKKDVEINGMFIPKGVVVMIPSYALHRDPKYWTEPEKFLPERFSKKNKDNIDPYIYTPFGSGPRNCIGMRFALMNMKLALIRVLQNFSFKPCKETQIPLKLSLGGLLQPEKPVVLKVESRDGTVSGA

[32] = target: Receptor tyrosine-protein kinase erbB-4 (Homo sapiens, UniProt Q15303); experiment: Inhibition of N-terminus peptide-tagged human recombinant HER4 expressed using baculovirus infection system using [gamma-33P]-ATP preincubated with compound for 5 mins measured after 10 mins by scintillation counting
[33] = target: Tyrosine-protein kinase Lck (Homo sapiens, UniProt P06239); experiment: Inhibition of LCK using ATP preincubated with compound for 5 mins measured after 30 mins
[34] = target: Hepatocyte growth factor receptor (Homo sapiens, UniProt P08581); experiment: Inhibition of c-Met using ATP preincubated with compound for 5 mins measured after 10 mins
[35] = target: Dual specificity mitogen-activated protein kinase kinase 1 (Homo sapiens, UniProt Q02750); experiment: Inhibition of N-terminus GST -fused MEK1 expressed using baculovirus infection system using [gamma-33P]ATP preincubated with compound for 5 mins measured after 30 mins by scintillation counting
Dual specificity mitogen-activated protein kinase kinase 1, sequence (Q02750 whole entry, the tested form may be a part): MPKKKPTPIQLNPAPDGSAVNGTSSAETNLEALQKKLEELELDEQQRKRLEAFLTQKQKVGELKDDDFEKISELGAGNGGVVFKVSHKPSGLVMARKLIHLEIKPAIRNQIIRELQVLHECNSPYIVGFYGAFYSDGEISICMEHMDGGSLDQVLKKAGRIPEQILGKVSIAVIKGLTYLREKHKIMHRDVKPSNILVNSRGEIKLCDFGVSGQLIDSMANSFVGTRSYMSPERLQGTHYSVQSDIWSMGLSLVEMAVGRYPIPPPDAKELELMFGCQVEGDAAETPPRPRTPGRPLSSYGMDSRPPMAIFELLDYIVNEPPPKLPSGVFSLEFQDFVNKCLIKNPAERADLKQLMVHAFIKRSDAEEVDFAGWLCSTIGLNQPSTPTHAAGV

[36] = target: T1, Tyrosine-protein kinase Lyn (Homo sapiens, UniProt P07948); experiment: Inhibition of Lyn B using ATP preincubated with compound for 5 mins measured after 10 mins
T1 sequence (P07948 whole entry): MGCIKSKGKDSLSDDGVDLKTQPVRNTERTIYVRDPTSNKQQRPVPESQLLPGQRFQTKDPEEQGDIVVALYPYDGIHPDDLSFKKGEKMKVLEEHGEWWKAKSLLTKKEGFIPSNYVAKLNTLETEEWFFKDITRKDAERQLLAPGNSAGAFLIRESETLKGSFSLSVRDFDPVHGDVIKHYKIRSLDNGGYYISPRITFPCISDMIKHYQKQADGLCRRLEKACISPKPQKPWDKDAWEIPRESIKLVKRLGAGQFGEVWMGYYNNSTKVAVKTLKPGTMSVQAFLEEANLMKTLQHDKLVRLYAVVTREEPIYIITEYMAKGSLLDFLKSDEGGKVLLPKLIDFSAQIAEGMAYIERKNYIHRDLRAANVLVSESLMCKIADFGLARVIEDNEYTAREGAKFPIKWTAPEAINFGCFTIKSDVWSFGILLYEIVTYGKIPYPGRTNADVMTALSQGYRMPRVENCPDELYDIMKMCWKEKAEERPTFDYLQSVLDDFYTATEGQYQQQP

[37] = target: Angiopoietin-1 receptor (Homo sapiens, UniProt Q02763); experiment: Inhibition of TIE2 using ATP preincubated with compound for 5 mins measured after 10 mins
Angiopoietin-1 receptor, sequence (Q02763 whole entry): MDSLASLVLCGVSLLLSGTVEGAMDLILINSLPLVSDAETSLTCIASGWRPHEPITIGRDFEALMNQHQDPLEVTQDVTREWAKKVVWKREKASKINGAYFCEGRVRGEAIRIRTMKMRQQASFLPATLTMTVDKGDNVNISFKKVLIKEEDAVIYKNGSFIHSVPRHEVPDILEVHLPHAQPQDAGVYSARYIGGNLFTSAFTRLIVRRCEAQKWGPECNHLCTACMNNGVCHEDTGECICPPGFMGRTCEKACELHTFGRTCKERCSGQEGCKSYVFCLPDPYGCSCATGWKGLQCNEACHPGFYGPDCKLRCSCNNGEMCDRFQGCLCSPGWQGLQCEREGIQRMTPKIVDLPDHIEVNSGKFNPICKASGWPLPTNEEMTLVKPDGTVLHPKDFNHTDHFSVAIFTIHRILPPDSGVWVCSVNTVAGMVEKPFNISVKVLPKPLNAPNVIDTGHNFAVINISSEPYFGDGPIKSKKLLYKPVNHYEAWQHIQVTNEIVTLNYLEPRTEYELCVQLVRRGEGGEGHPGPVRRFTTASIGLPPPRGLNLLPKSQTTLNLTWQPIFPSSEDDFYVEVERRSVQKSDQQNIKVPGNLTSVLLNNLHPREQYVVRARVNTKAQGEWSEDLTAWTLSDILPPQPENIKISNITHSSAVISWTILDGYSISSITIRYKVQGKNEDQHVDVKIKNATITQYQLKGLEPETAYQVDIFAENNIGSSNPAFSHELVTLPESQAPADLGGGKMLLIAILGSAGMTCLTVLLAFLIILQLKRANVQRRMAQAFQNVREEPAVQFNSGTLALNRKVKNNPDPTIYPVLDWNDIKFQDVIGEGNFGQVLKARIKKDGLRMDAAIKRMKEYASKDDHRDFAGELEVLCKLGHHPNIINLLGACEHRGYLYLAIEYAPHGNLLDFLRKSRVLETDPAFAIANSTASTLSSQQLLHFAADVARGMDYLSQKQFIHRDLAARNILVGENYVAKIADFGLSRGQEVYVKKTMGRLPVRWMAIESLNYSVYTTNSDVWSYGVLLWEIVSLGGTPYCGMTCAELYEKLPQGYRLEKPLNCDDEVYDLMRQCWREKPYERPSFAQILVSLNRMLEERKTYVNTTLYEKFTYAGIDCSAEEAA

[38] = target: Tyrosine-protein kinase CSK (Homo sapiens, UniProt P41240); experiment: Inhibition of CSK using ATP preincubated with compound for 5 mins measured after 10 mins
[39] = target: T1, Tyrosine-protein kinase Lyn; experiment: Inhibition of Lyn A using ATP preincubated with compound for 5 mins measured after 10 mins
[40] = target: Proto-oncogene tyrosine-protein kinase Src (Homo sapiens, UniProt P12931); experiment: Inhibition of Src using ATP preincubated with compound for 5 mins measured after 10 mins

IC50 [1]: > 10 µM
IC50 [2]: > 10 µM
IC50 [3]: > 10 µM
IC50 [4]: > 10 µM
IC50 [5]: > 10 µM
IC50 [6]: > 10 µM
IC50 [7]: > 10 µM
IC50 [8]: > 10 µM
IC50 [9]: > 10 µM
IC50 [10]: > 10 µM
IC50 [11]: > 10 µM
IC50 [12]: > 10 µM
IC50 [13]: > 10 µM
IC50 [14]: > 10 µM
IC50 [15]: > 10 µM
IC50 [16]: > 10 µM
IC50 [17]: > 10 µM
IC50 [18]: > 10 µM
IC50 [19]: > 10 µM
IC50 [20]: > 10 µM
IC50 [21]: > 10 µM
IC50 [22]: > 10 µM
IC50 [23]: > 10 µM
IC50 [24]: > 10 µM
IC50 [27]: 0.00098 µM
GI50 [28]: 0.002 µM
microsomal CLint at 1 µM [29]: 77 µL/min/mg
microsomal CLint at 1 µM [30]: 88 µL/min/mg
inhibition at 0.25 h, 10 µM [31]: 21.2%
IC50 [32]: 0.079 µM
IC50 [33]: 1.7 µM
IC50 [34]: 1.8 µM
IC50 [35]: 2.1 µM
IC50 [36]: 3 µM
IC50 [37]: 3.2 µM
IC50 [38]: 3.9 µM
IC50 [39]: 7.1 µM
IC50 [40]: 8.4 µM
Compound: CC(C)(N)C(=O)NCCn1ccc2ncnc(Nc3ccc(Oc4cccc5sncc45)c(Cl)c3)c21
T/C [25]: -23%
T/C [26]: -30%

Reference: ChEMBL document CHEMBL2046372, “Design and synthesis of pyrrolo[3,2-d]pyrimidine human epidermal growth factor receptor 2 (HER2)/epidermal growth factor receptor (EGFR) dual inhibitors: exploration of novel back-pocket binders” (J Med Chem, 2012)
